The target of data set [1] is Tyrosine-protein kinase Fyn (Homo sapiens) (UniProt P06241). The experiment in a line: Inhibition of recombinant full-length human Fyn at 1 uM using KVEKIGEGTYGVVYK as substrate measured after 40 mins in presence of [gamma33P]ATP by scintillation counting method relative to control.
Data set [2] in a line: Half life in CD-1 mouse liver microsomes at 2 uM in presence of NADPH measured up to 1 hr by HPLC analysis. The data set is classed as ADME, Microsome. In short, it runs like this: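 Drug at 2 µM incubated at 37 °C with male liver microsomes at 1 mg/mL, in 0.1 M phosphate buffer pH 7.4 with MgCl2. After 5 min preincubation, reaction started with NADPH. Samples (n=3) taken at 0, 10, 20, 30, 45 and 60 min, quenched with ice-cold acetonitrile, spun, and analysed by HPLC. t1/2 derived from the fitted rate constant k.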

The target in data set [3] is Dual specificity protein kinase CLK2 (Homo sapiens) (UniProt P49760). The experiment in a line: Inhibition of recombinant human CLK2 (138 to end residues) at 1 uM using YRRAAVPPSPSLSRHSSPHQS(p) EDEEE as substrate measured after 40 mins in presence of [gamma33P]ATP by scintillation counting method relative to control. In short, it runs like this: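 Single-point inhibition at 1 µM was measured in the Eurofins KinaseProfiler panel. Values are the mean of two independent experiments.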

Data set [4] addresses Inhibitor of nuclear factor kappa-B kinase subunit epsilon (Homo sapiens) (UniProt Q14164). The experiment in a line: Inhibition of recombinant full-length human IKKepsilon at 1 uM using casein as substrate measured after 40 mins in presence of [gamma33P]ATP by scintillation counting method relative to control.
The subject of data set [5] is Fibroblast growth factor receptor 1 (Homo sapiens), P11362 [V561M]. The experiment in a line: Inhibition of recombinant human FGFR1 V561M mutant (456 to 765 residues) at 1 uM using GGEEEEYFELVKKKK as substrate measured after 40 mins in presence of [gamma33P]ATP by scintillation counting method relative to control.
Data set [6] deals with Mitogen-activated protein kinase kinase kinase 20 (Homo sapiens) (UniProt Q9NYL2). As to the kind of experiment: Inhibition of recombinant full-length human ZAK at 1 uM using MBP as substrate measured after 40 mins in presence of [gamma33P]ATP by scintillation counting method relative to control.
Data set [7] concerns the target Serine/threonine-protein kinase WNK1 (Homo sapiens) (UniProt Q9H4A3). As to the kind of experiment: Inhibition of recombinant human WNK1 (1 to 491 residues) at 1 uM using MBP as substrate measured after 120 mins in presence of [gamma33P]ATP by scintillation counting method relative to control.
The next data set relates to NCI-H1299. As to the kind of experiment: Induction of apoptosis in human H1299 cells assessed as viable cells at 0.25 uM after 48 hrs by AnnexinV-FITC/PI staining-based flow cytometric analysis (reference value: 97.1%). The data set is classed as functional. The conditions noted are these: NCI-H1299, 48 h, read-out: Activity.
The target in data set [8] is Serine/threonine-protein kinase/endoribonuclease IRE1 (Homo sapiens) (UniProt O75460). As to the kind of experiment: Inhibition of recombinant human IRE1 (465 to end residues) at 1 uM using myelin basic protein as substrate measured after 40 mins in presence of [gamma33P]ATP by scintillation counting method relative to control.
The target of data set [9] is Serine/threonine-protein kinase SIK1 (Homo sapiens) (UniProt P57059). The experiment in a line: Inhibition of human SIK (1 to 281 residues) at 1 uM using AMARAASAAALARRR as substrate measured after 40 mins in presence of [gamma33P]ATP by scintillation counting method relative to control. The essentials:
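Percent inhibition of kinase activity at a single compound concentration, measured by the outsourced Eurofins KinaseProfiler panel. Values are the mean of two independent experiments.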

In data set [10] the target is Cyclin-dependent kinase 9 (Homo sapiens) (UniProt P50750). The note with it: A549, 0.25 to 1 uM.
For data set [11], the target named is LIM domain kinase 1 (Homo sapiens) (UniProt P53667). As to the kind of experiment: Inhibition of recombinant human LIMK1 (285 to 638 residues) at 1 uM using cofilin as substrate measured after 40 mins in presence of [gamma33P]ATP by scintillation counting method relative to control.
The target of data set [12] is MAP kinase-activated protein kinase 3 (Homo sapiens) (UniProt Q16644). As to the kind of experiment: Inhibition of recombinant human MAPKAPK3 (2 to end residues) at 1 uM using KKLNRTLSVA as substrate measured after 40 mins in presence of [gamma33P]ATP by scintillation counting method relative to control.
Data set [13] has as its target Rho-associated protein kinase 2 (Homo sapiens) (UniProt O75116). As to the kind of experiment: Inhibition of human ROCK2 (11 to 552 residues) at 1 uM using KEAKEKRQEQIAKRRRLSSLRASTSKSGGSQK as substrate measured after 40 mins in presence of [gamma33P]ATP by scintillation counting method relative to control. The essentials: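 Percent inhibition at 1 µM was measured by the contract KinaseProfiler service (Eurofins) on the human kinase. Values are the mean of two independent experiments.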

Data set [14] concerns the target Protein kinase C iota type (Homo sapiens) (UniProt P41743). The experiment in a line: Inhibition of recombinant full-length human PKCiota at 1 uM using ERMRPRKRQGSVRRRV as substrate measured after 40 mins in presence of [gamma33P]ATP by scintillation counting method relative to control.
Data set [15] addresses Serine/threonine-protein kinase pim-2 (Homo sapiens) (UniProt Q9P1W9). The experiment in a line: Inhibition of recombinant human Pim-2 (2 to end residues) at 1 uM using RSRHSSYPAGT as substrate measured after 40 mins in presence of [gamma33P]ATP by scintillation counting method relative to control.
The target of data set [16] is Dual specificity protein kinase CLK3 (Homo sapiens) (UniProt P49761). As to the kind of experiment: Inhibition of full length recombinant human CLK3 at 1 uM using ERMRPRKRQGSVRRRV as substrate measured after 40 mins in presence of [gamma33P]ATP by scintillation counting method relative to control.
The target of data set [17] is Cyclin-dependent kinase 9 (Homo sapiens) (UniProt P50750). The conditions noted are these: 0.25 uM.
Data set [18] relates to Tyrosine-protein kinase ABL1 (Homo sapiens), P00519 [Y253F]. As to the kind of experiment: Inhibition of recombinant human Abl Y253F mutant (27 to end residues) at 1 uM using EAIYAAPFAKKK as substrate measured after 40 mins in presence of [gamma33P]ATP by scintillation counting method relative to control.
Data set [19] has as its target Serine/threonine-protein kinase Nek11 (Homo sapiens) (UniProt Q8NG66). The experiment in a line: Inhibition of recombinant full-length human NEK11 at 1 uM using myelin basic protein as substrate measured after 40 mins in presence of [gamma33P]ATP by scintillation counting method relative to control.
In data set [20] the target is cGMP-dependent protein kinase 1 (Homo sapiens) (UniProt Q13976). As to the kind of experiment: Inhibition of recombinant full-length human PKG1alpha at 1 uM using RRRLSFAEPG as substrate measured after 40 mins in presence of [gamma33P]ATP by scintillation counting method relative to control.
Data set [21] has as its target cGMP-dependent protein kinase 2 (Homo sapiens) (UniProt Q13237). The experiment in a line: Inhibition of recombinant full-length human PRKG2 at 1 uM using KKLRRTLSFAEPG as substrate measured after 40 mins in presence of [gamma33P]ATP by scintillation counting method relative to control.

Active and inactive are the calls of the source. No cut-off for these calls is given here.

Cyclin-dependent kinase 9 (Homo sapiens), sequence (P50750 whole entry, the tested form may be a part): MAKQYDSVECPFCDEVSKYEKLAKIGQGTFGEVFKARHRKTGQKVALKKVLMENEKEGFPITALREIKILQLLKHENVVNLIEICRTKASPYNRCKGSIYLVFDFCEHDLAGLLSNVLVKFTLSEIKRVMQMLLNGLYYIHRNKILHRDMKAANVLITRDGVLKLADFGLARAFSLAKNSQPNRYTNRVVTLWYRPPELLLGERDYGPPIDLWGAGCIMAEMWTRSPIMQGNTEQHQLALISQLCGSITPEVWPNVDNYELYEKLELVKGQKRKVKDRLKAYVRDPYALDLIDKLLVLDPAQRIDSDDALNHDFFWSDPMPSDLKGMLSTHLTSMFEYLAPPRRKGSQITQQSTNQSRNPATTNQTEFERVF
Dual specificity protein kinase CLK2 (Homo sapiens), sequence (P49760 whole entry, looked up): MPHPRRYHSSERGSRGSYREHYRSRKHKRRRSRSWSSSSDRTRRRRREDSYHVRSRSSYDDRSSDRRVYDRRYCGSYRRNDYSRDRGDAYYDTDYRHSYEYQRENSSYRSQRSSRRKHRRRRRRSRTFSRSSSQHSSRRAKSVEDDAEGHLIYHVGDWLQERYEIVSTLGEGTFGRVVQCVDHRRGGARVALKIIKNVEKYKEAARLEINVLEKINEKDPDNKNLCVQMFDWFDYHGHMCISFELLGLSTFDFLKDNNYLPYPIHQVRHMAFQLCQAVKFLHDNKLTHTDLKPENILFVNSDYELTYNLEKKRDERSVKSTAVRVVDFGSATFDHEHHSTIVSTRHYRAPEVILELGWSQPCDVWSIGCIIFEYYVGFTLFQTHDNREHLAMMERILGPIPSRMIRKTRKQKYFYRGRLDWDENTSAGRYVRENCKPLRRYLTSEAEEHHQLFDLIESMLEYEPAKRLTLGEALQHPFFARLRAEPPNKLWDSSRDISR
LIM domain kinase 1 (Homo sapiens), sequence (P53667 whole entry, looked up, the tested form may be a part): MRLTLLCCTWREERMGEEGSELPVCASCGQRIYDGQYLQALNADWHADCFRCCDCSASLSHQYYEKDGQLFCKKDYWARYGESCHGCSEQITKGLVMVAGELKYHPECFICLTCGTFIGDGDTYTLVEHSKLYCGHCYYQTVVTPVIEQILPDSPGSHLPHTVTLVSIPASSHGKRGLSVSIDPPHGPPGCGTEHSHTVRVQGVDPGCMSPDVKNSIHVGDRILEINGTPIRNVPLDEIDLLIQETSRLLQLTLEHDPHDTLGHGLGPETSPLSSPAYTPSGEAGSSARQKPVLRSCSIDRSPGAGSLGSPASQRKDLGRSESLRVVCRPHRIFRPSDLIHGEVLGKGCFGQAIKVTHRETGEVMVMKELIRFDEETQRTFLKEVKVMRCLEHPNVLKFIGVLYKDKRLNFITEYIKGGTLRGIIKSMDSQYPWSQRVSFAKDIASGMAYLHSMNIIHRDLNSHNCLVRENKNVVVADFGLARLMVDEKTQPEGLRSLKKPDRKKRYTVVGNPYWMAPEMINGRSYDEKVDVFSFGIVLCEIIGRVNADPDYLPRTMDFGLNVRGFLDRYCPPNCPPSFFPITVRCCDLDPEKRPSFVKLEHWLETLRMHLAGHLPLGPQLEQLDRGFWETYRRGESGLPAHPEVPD
MAP kinase-activated protein kinase 3 (Homo sapiens), sequence (Q16644 whole entry, looked up, the tested form may be a part): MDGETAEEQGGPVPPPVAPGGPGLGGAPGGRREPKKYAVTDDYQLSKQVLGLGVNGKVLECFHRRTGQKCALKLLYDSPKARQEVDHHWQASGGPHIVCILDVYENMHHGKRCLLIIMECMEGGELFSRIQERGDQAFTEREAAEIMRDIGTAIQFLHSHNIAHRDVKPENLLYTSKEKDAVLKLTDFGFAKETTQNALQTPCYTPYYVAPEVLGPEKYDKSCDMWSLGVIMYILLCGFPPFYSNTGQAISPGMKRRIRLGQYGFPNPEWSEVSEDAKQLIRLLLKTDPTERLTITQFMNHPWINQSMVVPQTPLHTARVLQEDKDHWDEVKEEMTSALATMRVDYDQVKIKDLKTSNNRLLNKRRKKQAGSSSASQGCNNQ
Serine/threonine-protein kinase SIK1 (Homo sapiens), sequence (P57059 whole entry, the tested form may be a part): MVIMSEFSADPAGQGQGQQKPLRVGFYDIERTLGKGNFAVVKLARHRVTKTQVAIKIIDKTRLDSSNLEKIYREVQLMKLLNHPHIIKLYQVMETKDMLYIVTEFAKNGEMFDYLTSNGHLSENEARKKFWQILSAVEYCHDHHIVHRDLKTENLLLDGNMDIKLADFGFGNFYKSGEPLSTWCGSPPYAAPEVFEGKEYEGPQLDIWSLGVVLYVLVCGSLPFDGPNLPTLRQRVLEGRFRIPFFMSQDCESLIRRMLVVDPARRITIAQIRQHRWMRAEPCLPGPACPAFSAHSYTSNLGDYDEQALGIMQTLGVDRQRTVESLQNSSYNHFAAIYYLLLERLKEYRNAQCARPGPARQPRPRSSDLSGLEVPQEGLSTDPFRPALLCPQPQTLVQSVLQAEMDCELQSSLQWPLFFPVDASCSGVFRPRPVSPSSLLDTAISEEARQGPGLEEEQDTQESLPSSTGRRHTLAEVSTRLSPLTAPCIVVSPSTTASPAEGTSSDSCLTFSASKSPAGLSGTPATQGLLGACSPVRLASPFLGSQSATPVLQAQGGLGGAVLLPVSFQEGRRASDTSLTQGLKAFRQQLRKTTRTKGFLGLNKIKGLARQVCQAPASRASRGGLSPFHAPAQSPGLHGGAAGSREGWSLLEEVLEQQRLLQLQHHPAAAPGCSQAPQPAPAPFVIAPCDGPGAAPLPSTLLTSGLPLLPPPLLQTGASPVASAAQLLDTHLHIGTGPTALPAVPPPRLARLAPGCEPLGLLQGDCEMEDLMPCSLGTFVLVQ
Serine/threonine-protein kinase/endoribonuclease IRE1 (Homo sapiens), sequence (O75460 19-977 limits assumed): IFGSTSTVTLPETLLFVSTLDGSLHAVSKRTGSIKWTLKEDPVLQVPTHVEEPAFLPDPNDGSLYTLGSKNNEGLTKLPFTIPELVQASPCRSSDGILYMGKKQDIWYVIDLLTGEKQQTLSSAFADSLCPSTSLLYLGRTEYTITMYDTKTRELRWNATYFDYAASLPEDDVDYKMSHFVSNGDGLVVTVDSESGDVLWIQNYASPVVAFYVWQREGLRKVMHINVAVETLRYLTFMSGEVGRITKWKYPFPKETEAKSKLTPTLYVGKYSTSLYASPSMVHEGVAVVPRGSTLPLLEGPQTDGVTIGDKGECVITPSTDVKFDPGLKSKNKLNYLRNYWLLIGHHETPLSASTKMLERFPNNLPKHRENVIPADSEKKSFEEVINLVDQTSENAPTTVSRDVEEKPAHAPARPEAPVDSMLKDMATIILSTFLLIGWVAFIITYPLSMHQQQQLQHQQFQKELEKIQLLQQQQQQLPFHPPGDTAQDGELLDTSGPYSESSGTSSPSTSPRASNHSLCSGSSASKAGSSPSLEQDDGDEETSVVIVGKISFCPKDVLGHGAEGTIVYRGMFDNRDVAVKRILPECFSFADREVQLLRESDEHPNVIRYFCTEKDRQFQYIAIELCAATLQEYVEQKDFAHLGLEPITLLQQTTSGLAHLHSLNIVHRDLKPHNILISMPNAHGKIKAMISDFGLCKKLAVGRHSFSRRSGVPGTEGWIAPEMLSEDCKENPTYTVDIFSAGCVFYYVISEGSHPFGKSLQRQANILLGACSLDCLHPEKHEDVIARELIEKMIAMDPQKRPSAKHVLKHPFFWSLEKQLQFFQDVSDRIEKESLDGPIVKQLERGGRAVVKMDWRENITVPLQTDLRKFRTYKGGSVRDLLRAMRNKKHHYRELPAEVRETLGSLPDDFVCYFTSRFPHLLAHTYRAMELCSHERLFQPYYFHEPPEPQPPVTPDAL
Mitogen-activated protein kinase kinase kinase 20 (Homo sapiens), sequence (Q9NYL2 2-800 limits assumed): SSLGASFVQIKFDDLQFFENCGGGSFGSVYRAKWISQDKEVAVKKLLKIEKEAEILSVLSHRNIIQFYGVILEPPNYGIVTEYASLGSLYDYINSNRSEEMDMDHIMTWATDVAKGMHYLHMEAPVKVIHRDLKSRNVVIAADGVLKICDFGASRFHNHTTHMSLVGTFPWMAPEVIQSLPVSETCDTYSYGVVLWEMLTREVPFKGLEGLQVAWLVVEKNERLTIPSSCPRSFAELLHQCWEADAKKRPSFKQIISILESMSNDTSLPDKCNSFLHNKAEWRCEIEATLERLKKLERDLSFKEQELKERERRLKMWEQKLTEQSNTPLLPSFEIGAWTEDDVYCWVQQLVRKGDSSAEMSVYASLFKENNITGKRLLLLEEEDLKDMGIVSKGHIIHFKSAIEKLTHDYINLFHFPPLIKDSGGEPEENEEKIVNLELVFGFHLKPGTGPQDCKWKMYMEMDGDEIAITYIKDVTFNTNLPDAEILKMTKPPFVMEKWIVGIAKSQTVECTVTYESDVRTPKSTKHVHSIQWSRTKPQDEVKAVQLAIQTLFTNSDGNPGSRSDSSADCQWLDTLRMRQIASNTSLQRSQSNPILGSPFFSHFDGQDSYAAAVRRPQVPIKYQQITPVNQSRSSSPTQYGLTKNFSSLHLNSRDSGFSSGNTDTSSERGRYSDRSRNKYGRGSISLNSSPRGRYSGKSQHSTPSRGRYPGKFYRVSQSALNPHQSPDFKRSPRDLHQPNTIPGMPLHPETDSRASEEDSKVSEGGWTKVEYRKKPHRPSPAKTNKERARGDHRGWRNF
Protein kinase C iota type (Homo sapiens), sequence (P41743 whole entry): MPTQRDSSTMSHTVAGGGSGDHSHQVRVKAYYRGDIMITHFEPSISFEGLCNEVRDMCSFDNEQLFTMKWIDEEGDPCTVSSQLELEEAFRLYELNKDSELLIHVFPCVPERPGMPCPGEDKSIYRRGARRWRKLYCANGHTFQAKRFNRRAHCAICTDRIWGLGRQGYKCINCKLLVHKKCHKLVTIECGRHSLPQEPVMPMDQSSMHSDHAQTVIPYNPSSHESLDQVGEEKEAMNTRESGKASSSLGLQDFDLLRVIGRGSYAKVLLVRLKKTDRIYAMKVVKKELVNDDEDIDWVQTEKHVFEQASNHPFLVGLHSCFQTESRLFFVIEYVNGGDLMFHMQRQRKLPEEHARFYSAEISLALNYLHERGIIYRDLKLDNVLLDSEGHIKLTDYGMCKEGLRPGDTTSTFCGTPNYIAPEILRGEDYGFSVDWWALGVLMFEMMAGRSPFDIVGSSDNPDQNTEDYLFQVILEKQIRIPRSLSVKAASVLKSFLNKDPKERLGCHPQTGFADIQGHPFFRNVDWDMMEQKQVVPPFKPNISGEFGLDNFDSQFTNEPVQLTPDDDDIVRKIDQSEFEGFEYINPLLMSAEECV

As to `CN(C)C(=O)c1cc2cnc(Nc3ccc(NC(=O)CCCCCCCN=C=S)cc3)nc2n1C1CCCC1`, the inhibition was 2% in data set [1]; 12% in [3]; -4% in [4]; 86% in data set [5]; 86% in [6]; 6% in data set [7]. Moreover, the inhibition in [8] is 29%; in data set [9] it was 51%; in data set [11], 71%; in [12], 0%; in data set [13], 5%; in [14], -4%. Further, the inhibition in data set [15] is -1%; in data set [16] it was 37%; in data set [18] it was 53%; in data set [19], 20%; in data set [20], -3%; in [21] it was 0%. In data set [2], the half-life at 2 µM is 23.1 min. For the same compound, the viability at 0.25 µM with NCI-H1299 came out at 96.7%. Moreover, the inhibition entry in data set [10] and in data set [17] was “Active” throughout.

The values above are taken from ChEMBL document CHEMBL4376814, “Novel cyclin-dependent kinase 9 (CDK9) inhibitor with suppression of cancer stemness activity against non-small-cell lung cancer” (Eur J Med Chem, 2019).
